Assay outcomes from PubChem.
MC4R barr agon – activates human MC4R beta-arrestin recruitment; 360,000 compounds, 0.98% hits; U2OS MC4R beta-arrestin complementation, luminescence; percent of melanotan II response, DMSO zero; activation, % at 8.9 µM;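 active = activation above a per-plate cutoff, the mean activation of sample wells on that plate plus 3 SD, cut at about 8% in these data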
MC4R antag cAMP – antagonists of human melanocortin 4 receptor (MC4R). MC4R-expressing cells, MTII-stimulated cAMP, LANCE TR-FRET. inhibition, % at 6.5 µM. 360,000 compounds, 0.48% hits. AID 540295;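 active = inhibition above its plate's cutoff, the mean of tested wells on that plate plus 3 SD, cut at about 29% in these data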;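 note: 0% = Melanotan II alone and 100% = Melanotan II plus saturating MCL0020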
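system = U2OS cells with stable human MC4R expression | also added = Melanotan II challenge after compound preincubation | dosing = one concentration, 6.5 µM nominal | incubation = compound 30 min, challenge 1 h, detection 1 h | measured by = TR-FRET with Eu-cAMP and labeled anti-cAMP, 671 nm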
A1 inh – inhibitors of the anti-apoptotic protein A1, read as caspase activation | MEF A1-2A-BIM cells, Caspase-Glo 3/7 luminescence, 3 h; percent of clofoctol response, vehicle zero | caspase activation, % (concentration not given with the values) | 330,000 compounds, 0.066% hits | AID 2462;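 active = over half of replicate activation scores above 10%, or exactly half above 10 with the replicate mean above 10; inconclusive = replicate mean below 10 yet half the replicates above 10; inactive = over half of replicates below 10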
HGIII-sPLA2 inh – Blocks human group III sPLA2 activity; QFRET BODIPY PC-A2 liposome hydrolysis, fluorescence; inhibition, % at 12.2 µM; 370,000 compounds, 0.56% hits; AID 743126;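 active = inhibition above mean plus 3 SD of compounds lying within the high and low control bounds, cut at about 19% in these data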;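 note: 0% = median of test compound wells and 100% = no enzyme DMSO wells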
Granule exo inh – blocks lytic granule exocytosis; TALL-104 LAMP-1 surface exposure, flow cytometry; cells stimulated with thapsigargin and PMA; inhibition, % at 10 µM; 360,000 compounds, 0.66% hits;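 active = inhibition above about 55%, limit read from the data; inconclusive = no clear call, values can overlap the other calls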
NTR1 ag – NTR1 (human) agonism. 330,000 compounds, 0.17% hits. NTR1-U2OS beta-arrestin-GFP spot imaging, agonist mode. activation, % at 20 µM. P30989. AID 493036;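 active = activation at or above 40% of the spot to cytoplasm intensity ratio, with at least 20 cells analyzed; inconclusive = wells under 20 cells, flagged as cytotoxic or low count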;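 note: 0% = DMSO without peptide and 100% = 100 nM NTR1 peptide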
Target sequence (P30989 whole entry, looked up): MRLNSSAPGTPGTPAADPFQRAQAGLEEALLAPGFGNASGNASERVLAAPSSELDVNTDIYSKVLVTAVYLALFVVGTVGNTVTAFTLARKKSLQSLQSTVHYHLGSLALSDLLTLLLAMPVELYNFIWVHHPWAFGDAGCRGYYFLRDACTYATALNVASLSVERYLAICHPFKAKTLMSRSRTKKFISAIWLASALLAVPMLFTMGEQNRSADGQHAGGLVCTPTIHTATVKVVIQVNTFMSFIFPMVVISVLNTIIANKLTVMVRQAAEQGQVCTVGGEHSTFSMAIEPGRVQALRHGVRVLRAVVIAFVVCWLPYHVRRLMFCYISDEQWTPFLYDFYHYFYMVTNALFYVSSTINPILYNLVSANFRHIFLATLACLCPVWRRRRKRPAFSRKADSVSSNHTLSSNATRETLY
sPLA2 confirm – human GIII-sPLA2 inhibition, confirmation. shares compounds with HGIII-sPLA2 inh. recombinant hGIII-sPLA2, BODIPY PC-A2 QFRET fluorescence. inhibition, % at 12.2 µM. 2,000 compounds, 34% hits. AID 743280;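 active = mean inhibition across triplicates above the hit cutoff set in the earlier primary screen, cut at about 19% in these data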;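 note: 0% = enzyme with DMSO and 100% = DMSO wells lacking enzyme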
BODIPY interf – counter-screen for HGIII-sPLA2 inhibitors: 535nm fluorescence interference | shares compounds with HGIII-sPLA2 inh | BODIPY FL product fluorescence interference, QFRET | inhibition, % at 12.2 µM | 2,000 compounds, 8.5% hits;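 active = average inhibition above the solvent-only control mean plus 3 SD, cut at about 6% in these data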;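 note: 0% = DMSO with substrate plus product and 100% = DMSO with substrate alone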
BODIPY interf DR – interferes with 535nm fluorescence in dose response counter-screen | shares compounds with HGIII-sPLA2 inh | BODIPY FL product fluorescence interference, cell-free | IC50, µM | 240 tested, under 10 active | AID 743455;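 active = IC50 at or below 10 µM; inactive = IC50 above 10 µM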
The depositor's hits bear a star; ? = inconclusive; . = no result shown. The list is not random: actives were taken first. Their share in the collection is about 2.5%.

SMILES | MC4R barr agon | MC4R antag cAMP | A1 inh | HGIII-sPLA2 inh | Granule exo inh | NTR1 ag | sPLA2 confirm | BODIPY interf | others
Cc1cc(C)nc(SCc2cn3cc(Cl)ccc3n2)n1 | -1 | 4 | 1 | 21* | -1 | 5 | 3 | -9
CCCC(=O)NC(c1ccc(N(C)C)cc1)c1ccc2cccnc2c1O (stereo unspecified) | -1 | 0 | 0 | 23* | 5 | 4 | 25* | -5
CC1(c2nnc(-c3ccccc3)o2)CC(c2ccc([N+](=O)[O-])cc2)=NO1 (stereo unspecified) | 1 | 9 | 0 | 2 | 15 | 1 | . | .
Cc1ccc(C)c(NC(=O)NNC(=O)c2cc3ccccc3cc2O)c1 | -2 | 0 | -1 | 22* | 3 | 0 | 22* | 3
CC1(C)Cc2c(sc3nc(-c4ccccc4)oc(=O)c23)CO1 | -1 | 5 | -5 | -3 | -3 | 1 | . | .
CCOC(=O)CSc1nc2ccccc2c(=O)n1CCCCCC(=O)NCc1ccco1 | 0 | 6 | 0 | -2 | -3 | 4 | . | .
COc1cc(C(=O)Nc2cccc(-c3nc4cc(C)ccc4o3)c2)cc(OC)c1OC | -1 | 10 | 0 | 19* | -4 | 23 | -17 | -24
CCCC[C@@H]1C(=O)N2N=Cc3cc(C)c(C)cc3[C@H]2N2N=Cc3cc(C)c(C)cc3[C@@H]12 | . | . | . | 20* | . | . | -6 | -23
CCC(=O)NC(c1cc(Cl)c2cccnc2c1O)C(C)C (stereo unspecified) | -1 | -2 | 0 | 11 | 4 | 2 | . | .
Cc1cccc(C)c1NC(=O)COC(=O)CSc1nnc(N)s1 | 3 | 21 | 0 | -4 | 7 | 1 | . | .
NC(=O)COc1ccc2cc(-c3ccccc3)c(=O)oc2c1 | -1 | 8 | -1 | 5 | -1 | -1 | . | .
Cc1cc(C(=O)Nc2ccc(N3CCCC3)c(Cl)c2)ccc1[N+](=O)[O-] | -1 | 5 | -3 | 3 | -4 | 6 | . | .
COc1cc2c(cc1NC(=O)CSc1nnc(-c3ccccn3)n1-c1ccccc1)oc1ccccc12 | . | . | . | -2 | . | . | . | .
CCNC(=S)NNC(=S)NCc1ccccc1 | -1 | 10 | 0 | 21* | 0 | 3 | 39* | -3 | BODIPY interf DR=>122
CCCNC(=O)c1ccc2c(=O)c(O)c(-c3ccc(Cl)c([N+](=O)[O-])c3)[nH]c2c1 | 0 | 2 | ? | 20* | 4 | -3 | -8 | -1
CN(c1ccccc1)c1nc(N)c([N+](=O)[O-])c(Nc2ccc(F)cc2)n1 | 2 | 8 | 0 | 0 | -12 | 13 | . | .
c1ccc2c(c1)nc(N1CCOCC1)c1c3ccccc3[nH]c21 | -2 | -9 | 0 | -5 | 2 | 13 | . | .
COc1ccccc1NC(=O)c1ccc(SCC(=O)NCc2ccccc2Cl)c([N+](=O)[O-])c1 | 4 | 12 | 0 | 21* | -2 | -1 | 8 | -2
CCC[C@H]1[C@@H](OC(=O)NC2CCC2)CC[C@@]23CCCN2C(=O)CCC[C@@H]13 | . | . | . | 2 | . | . | . | .
CCc1cc2c(=O)[nH]c(COC)nc2s1 | -1 | 2 | -1 | 19* | 6 | 0 | 2 | -5
O=C(NNC(=S)NC(=O)c1ccccc1[N+](=O)[O-])c1ccccc1 | -2 | 7 | 1 | 19* | -2 | 0 | 24* | -3
Cc1ccc(S(=O)(=O)CNC(=S)c2ccc3ccccc3c2)cc1 | 0 | 2 | -1 | 20* | -2 | 2 | 24* | 0
O=C(NC(=S)N1CCCCCC1)c1cccc([N+](=O)[O-])c1 | -2 | 4 | 1 | 20* | -3 | -1 | 15 | -3
O=C(NN1CCOCC1)c1cccc(Cl)c1 | -3 | 0 | 0 | 6 | 2 | -1 | . | .
O=C(c1ccc(S(=O)(=O)c2cccc(Cl)c2)c([N+](=O)[O-])c1)N1CCN(c2ccccn2)CC1 | -3 | 8 | -1 | -9 | 7 | 3 | . | .
